In ChEMBL document CHEMBL4610031, “Design, synthesis and biological evaluation of Proteolysis Targeting Chimeras (PROTACs) as a BTK degraders with improved pharmacokinetic properties” (Bioorg Med Chem Lett, 2020):

Experiments:
[1] = biological target: T1, Protein cereblon/Tyrosine-protein kinase BTK (Homo sapiens, UniProt Q06187+Q96SW2); test: Protac activity at CRBN/BTK in human NAMALWA cells assessed as induction of BTK protein degradation incubated for 24 hrs by immunoblotting method; assay type: cell-based; conditions: namalva
How it was run: (§1)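 NAMALWA cells were grown in RPMI 1640 with 10% FBS, streptomycin and penicillin at 37 °C, 5% CO2. 2 × 10^6 cells per concentration were treated 24 h, rinsed in cold PBS, and lysed in Tris pH 8.0/deoxycholate/Triton X-100 with protease and phosphatase inhibitors.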
Target sequence in this assay (Q06187 whole entry): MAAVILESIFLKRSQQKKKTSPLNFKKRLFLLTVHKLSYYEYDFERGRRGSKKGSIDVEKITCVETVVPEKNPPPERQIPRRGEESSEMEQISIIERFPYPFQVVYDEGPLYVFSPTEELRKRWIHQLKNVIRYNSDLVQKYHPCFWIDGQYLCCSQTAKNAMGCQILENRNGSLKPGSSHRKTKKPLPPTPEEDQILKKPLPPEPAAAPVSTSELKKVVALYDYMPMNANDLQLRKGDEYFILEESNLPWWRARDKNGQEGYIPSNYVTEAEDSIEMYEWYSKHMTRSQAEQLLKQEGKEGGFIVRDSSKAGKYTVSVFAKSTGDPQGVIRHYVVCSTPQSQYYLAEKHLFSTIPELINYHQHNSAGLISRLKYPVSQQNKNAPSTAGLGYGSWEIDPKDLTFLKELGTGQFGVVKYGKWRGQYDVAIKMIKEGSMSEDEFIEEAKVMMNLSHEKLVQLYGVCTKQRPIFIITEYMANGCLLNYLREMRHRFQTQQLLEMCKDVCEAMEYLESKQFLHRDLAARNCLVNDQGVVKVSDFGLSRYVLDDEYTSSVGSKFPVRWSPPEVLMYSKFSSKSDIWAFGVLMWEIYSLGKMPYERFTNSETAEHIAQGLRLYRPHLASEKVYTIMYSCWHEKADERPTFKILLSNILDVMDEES
Target sequence in this assay (Q96SW2 whole entry): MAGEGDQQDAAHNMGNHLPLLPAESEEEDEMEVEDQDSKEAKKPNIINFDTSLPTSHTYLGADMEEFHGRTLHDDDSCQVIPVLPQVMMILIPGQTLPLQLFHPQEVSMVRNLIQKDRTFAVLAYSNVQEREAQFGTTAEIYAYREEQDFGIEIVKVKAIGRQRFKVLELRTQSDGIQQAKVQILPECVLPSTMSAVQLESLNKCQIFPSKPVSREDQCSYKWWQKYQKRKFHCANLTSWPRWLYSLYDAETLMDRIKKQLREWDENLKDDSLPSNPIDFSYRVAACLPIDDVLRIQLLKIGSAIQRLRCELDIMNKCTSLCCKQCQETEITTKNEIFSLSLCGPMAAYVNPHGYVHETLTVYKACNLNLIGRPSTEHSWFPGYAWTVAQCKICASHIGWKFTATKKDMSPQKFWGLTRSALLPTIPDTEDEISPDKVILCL

[2] = biological target: T1, Protein cereblon/Tyrosine-protein kinase BTK; test: Protac activity at CRBN/BTK in human NAMALWA cells assessed as induction of BTK protein degradation incubated for 24 hrs by immunoblotting method relative to control; assay type: cell-based; conditions: NAMALVA; how it was run: as §1
Target sequence in this assay (Q06187 2-659 limits assumed): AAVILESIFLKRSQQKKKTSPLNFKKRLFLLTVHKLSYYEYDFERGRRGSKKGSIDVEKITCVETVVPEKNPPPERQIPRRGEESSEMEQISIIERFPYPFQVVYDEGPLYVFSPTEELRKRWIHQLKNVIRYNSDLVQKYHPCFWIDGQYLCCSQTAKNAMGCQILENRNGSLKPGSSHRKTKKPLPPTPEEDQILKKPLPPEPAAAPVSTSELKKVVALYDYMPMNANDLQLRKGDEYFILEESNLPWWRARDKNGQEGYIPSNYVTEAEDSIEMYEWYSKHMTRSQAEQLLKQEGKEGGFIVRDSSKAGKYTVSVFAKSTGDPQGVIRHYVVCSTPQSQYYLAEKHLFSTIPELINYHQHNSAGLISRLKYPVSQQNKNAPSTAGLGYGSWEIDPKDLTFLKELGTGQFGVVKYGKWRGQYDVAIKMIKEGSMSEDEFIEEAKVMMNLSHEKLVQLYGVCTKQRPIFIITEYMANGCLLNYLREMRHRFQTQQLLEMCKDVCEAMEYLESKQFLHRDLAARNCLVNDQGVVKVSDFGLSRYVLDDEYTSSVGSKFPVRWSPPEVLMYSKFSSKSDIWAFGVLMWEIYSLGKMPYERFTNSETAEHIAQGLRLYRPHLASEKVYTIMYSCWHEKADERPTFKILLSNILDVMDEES
Target sequence in this assay (Q96SW2 whole entry partner): as the sequence (Q96SW2 whole entry) above

[3] = Tmax in mouse at 1 mg/kg, iv; assay type: ADME, organism-based; conditions: in vivo
[4] = AUClast in mouse at 1 mg/kg, iv; assay type: ADME, organism-based; set-up: dose 1 mg/kg, time 0 - last, route intravenous; conditions: in vivo
[5] = biological target: T2, von Hippel-Lindau disease tumor suppressor/Tyrosine-protein kinase BTK (Homo sapiens, UniProt Q06187+P40337); test: Protac activity at VHL/BTK in human NAMALWA cells assessed as induction of BTK protein degradation incubated for 24 hrs by immunoblotting method relative to control; assay type: cell-based; conditions: NAMALVA; how it was run: as §1
Target sequence in this assay (P40337 whole entry partner): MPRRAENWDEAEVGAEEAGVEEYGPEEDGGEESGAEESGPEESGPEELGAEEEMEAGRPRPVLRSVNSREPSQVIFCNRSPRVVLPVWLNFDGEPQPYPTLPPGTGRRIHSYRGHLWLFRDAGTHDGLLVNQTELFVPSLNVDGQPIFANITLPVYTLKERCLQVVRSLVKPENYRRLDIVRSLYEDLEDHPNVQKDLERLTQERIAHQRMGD
Target sequence in this assay (Q06187 2-659 limits assumed): as the sequence (Q06187 2-659 limits assumed) above

[6] = biological target: T2, von Hippel-Lindau disease tumor suppressor/Tyrosine-protein kinase BTK; test: Protac activity at VHL/BTK in human NAMALWA cells assessed as induction of BTK protein degradation incubated for 24 hrs by immunoblotting method; assay type: cell-based; conditions: namalva; how it was run: as §1
Target sequence in this assay (Q06187 whole entry): as the sequence (Q06187 whole entry) above
Target sequence in this assay (P40337 whole entry): as the sequence (P40337 whole entry partner) above

SMILES | DC50 [1] [nM] | Emax [2] [%] | Tmax [3] [min] | AUClast [4] [ng·h/mL] | Emax [5] [%] | DC50 [6] [nM]
Nc1ncnc2c1c(-c1ccc(Oc3ccccc3)cc1)nn2C1CCN(CCOCCOCCOc2ccc3c(c2)CN(C2CCC(=O)NC2=O)C3=O)CC1 (configuration not stated) | 7.9 | 95 | 1.98 | 405 | – | –
Cc1ncsc1-c1ccc(CNC(=O)[C@@H]2C[C@@H](O)CN2C(=O)[C@@H](NC(=O)COCCOCCN2CCC(n3nc(-c4ccc(Oc5ccccc5)cc4)c4c(N)ncnc43)CC2)C(C)(C)C)cc1 | – | – | – | – | 49 | 374
Cc1ncsc1-c1ccc(CNC(=O)[C@@H]2C[C@@H](O)CN2C(=O)[C@H](C(C)C)N2Cc3ccccc3C2=O)c(OCCCOCCC(=O)N2CCC(n3nc(-c4ccc(Oc5ccccc5)cc4)c4c(N)ncnc43)CC2)c1 | – | – | – | – | – | > 1000
Cc1ncsc1-c1ccc(CNC(=O)[C@@H]2C[C@@H](O)CN2C(=O)[C@H](C(C)C)N2Cc3ccccc3C2=O)c(OCCCCOCCCCN2CCC(n3nc(-c4ccc(Oc5ccccc5)cc4)c4c(N)ncnc43)CC2)c1 | – | – | – | – | 50 | 162
Nc1ncnc2c1c(-c1ccc(Oc3ccccc3)cc1)nn2C1CCN(CCOCCOCCOc2ccc3c(c2)C(=O)N(C2CCC(=O)NC2=O)C3=O)CC1 (configuration not stated) | 8.3 | 91 | 1.98 | 166 | – | –
Nc1ncnc2c1c(-c1ccc(Oc3ccccc3)cc1)nn2C1CCN(CCOCCOCC(=O)Nc2ccc3c(c2)C(=O)N(C2CCC(=O)NC2=O)C3=O)CC1 (configuration not stated) | 6.2 | 99 | 1.98 | 10.2 | – | –
